{"source": "ChEMBL document CHEMBL2169822", "about": "“Discovery and optimization of 1,3,4-trisubstituted-pyrazolone derivatives as novel, potent, and nonsteroidal farnesoid X receptor (FXR) selective antagonists” (J Med Chem, 2012)", "key": {"BL21": {"test_system": "BL21", "test": "(§1) Antagonist activity at GST-tagged human recombinant FXRalphaLBD expressed in Escherichia coli BL21 cells assessed as inhibition of CDCA-induced SRC-1 co-activator association by HTRF assay", "format": "functional", "outline": "(§2)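 HTRF coactivator recruitment: 10 nM GST-human FXRαLBD (residues 238–473, E. coli BL21(DE3)), 0.83 nM anti-GST-Eu cryptate, 100 nM biotin-SRC1 peptide, 41.75 nM SA/XL665. Buffer was 50 mM Hepes pH 7.0, 125 mM KF, 0.125% CHAPS, 0.05% dry milk. Compound alone or with CDCA, 30 min at room temperature. Signal was 1000×(668/620 nm). Primary screen at 40 μM; IC50 as mean ± SE, three experiments.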"}, "[1]": {"test": "as §1", "format": "functional", "outline": "as §2"}, "[2]": {"test": "Oral bioavailability in Sprague-Dawley rat at 50 mg/kg by LC-MS/MS analysis", "format": "ADME, organism-based", "conditions": "in vivo"}, "[3]": {"target": "T1, Oxysterols receptor LXR-alpha (Homo sapiens) (UniProt Q13133)", "T1 sequence (whole entry)": "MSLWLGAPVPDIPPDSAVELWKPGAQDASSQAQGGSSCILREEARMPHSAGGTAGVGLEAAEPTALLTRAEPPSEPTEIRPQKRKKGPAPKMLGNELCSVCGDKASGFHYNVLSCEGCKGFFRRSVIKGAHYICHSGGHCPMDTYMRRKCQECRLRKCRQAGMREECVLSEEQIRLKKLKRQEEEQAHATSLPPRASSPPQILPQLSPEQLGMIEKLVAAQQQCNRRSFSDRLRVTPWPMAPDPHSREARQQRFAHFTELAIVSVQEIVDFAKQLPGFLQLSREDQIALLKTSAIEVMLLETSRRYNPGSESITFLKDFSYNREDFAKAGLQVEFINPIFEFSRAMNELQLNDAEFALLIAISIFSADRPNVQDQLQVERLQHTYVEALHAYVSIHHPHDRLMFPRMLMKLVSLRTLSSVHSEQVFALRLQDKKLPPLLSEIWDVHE", "test": "Antagonist activity at recombinant LXRalpha LBD expressed in HEK293T cells co-expressing GAL4 DBD assessed as inhibition of TO901317-induced transactivation at 20 uM by luciferase reporter gene assay", "format": "functional, cell-based", "conditions": "HEK-293T", "outline": "(§3)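 One-hybrid assay in HEK293T cells cotransfected with a Gal4 DBD–NR-LBD fusion (RXRα, LXRα, GR, PR, PPARδ or PPARγ) plus UAS-TK-Luc reporter. Compound was 20 μM, given alone or with agonist: 9cRA 0.1 μM (RXRα), TO901317 0.5 μM (LXRα), dexamethasone 50 nM (GR), progesterone 100 nM (PR), GW1516 10 μM (PPARδ), rosiglitazone 10 μM (PPARγ). Luciferase read-out; three independent experiments.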"}, "[4]": {"target": "T2, Bile acid receptor (Homo sapiens) (UniProt Q96RI1)", "T2 sequence (whole entry)": "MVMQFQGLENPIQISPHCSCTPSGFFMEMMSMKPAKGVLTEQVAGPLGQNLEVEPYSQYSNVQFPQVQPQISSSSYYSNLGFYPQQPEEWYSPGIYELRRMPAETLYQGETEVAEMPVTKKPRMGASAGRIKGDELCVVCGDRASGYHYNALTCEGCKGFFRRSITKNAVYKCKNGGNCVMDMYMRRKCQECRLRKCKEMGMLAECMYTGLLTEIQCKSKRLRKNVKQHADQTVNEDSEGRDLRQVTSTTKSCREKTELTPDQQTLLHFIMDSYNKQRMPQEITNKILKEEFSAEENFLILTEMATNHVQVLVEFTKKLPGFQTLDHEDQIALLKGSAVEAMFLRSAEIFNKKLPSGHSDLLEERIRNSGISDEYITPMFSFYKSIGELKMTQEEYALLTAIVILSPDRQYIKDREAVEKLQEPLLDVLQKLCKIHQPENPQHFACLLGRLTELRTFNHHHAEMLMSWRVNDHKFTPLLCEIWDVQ", "test": "Antagonist activity at human FXR in human HepG2 cells assessed as inhibition of CDCA induced SHP gene expression at 5 to 40 uM after 24 hrs by RT-PCR analysis", "format": "functional, cell-based", "outline": "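HepG2 cells in 6-well plates were treated with varied concentrations of compound, with or without 100 μM CDCA, for 24 h. Total RNA was taken with TRIzol and cDNA made by reverse transcription. Cyp7A1, SHP, BSEP and SREBP1c mRNA were measured by quantitative RT-PCR and normalized to β-actin. Three independent experiments.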"}, "[5]": {"target": "T3, Peroxisome proliferator-activated receptor gamma (Homo sapiens) (UniProt P37231)", "T3 sequence (whole entry)": "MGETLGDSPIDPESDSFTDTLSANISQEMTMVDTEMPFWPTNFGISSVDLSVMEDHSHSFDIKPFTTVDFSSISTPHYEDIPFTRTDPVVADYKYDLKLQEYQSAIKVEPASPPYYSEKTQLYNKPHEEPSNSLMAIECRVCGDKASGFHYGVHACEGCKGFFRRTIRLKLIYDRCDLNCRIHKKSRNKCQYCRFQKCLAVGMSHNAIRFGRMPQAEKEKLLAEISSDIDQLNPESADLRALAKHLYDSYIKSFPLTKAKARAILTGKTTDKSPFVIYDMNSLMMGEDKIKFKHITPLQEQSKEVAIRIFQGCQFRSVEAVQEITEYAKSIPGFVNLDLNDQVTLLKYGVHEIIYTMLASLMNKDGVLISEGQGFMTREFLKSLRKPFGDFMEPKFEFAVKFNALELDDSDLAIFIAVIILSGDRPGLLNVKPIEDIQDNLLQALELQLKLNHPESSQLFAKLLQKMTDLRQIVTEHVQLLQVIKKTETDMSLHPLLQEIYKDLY", "test": "Agonist activity at recombinant PPARgamma LBD expressed in HEK293T cells co-expressing GAL4 DBD at 20 uM by transactivation assay", "format": "functional, cell-based", "conditions": "HEK-293T", "outline": "as §3"}, "[6]": {"target": "T4, Peroxisome proliferator-activated receptor delta (Homo sapiens) (UniProt Q03181)", "T4 sequence (whole entry)": "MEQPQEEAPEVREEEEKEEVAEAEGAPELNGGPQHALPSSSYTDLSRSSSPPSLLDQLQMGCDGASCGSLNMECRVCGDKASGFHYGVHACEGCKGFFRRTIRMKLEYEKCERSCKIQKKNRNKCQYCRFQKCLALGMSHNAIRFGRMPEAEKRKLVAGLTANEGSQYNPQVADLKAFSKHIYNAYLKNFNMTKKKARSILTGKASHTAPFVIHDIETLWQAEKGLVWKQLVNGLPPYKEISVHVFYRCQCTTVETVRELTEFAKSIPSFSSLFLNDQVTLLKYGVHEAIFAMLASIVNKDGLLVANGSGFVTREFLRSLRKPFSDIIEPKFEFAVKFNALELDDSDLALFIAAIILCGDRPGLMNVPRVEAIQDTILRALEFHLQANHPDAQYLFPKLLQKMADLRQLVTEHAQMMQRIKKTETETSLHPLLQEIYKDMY", "test": "Agonist activity at recombinant PPARdelta LBD expressed in HEK293T cells co-expressing GAL4 DBD at 20 uM by transactivation assay", "format": "functional, cell-based", "conditions": "HEK-293T", "outline": "as §3"}}, "note": "Activity calls are given as the source filed them. The calls are words filed in the database; no cut-off is given here.", "data": [{"smiles": "COc1cc(/C=C2\\C(=O)N(c3cccc([N+](=O)[O-])c3)N=C2c2ccccc2)ccc1O", "values": [{"measurement": "inhibition", "setting": "BL21", "value": "Dose-dependent effect"}, {"measurement": "IC50", "setting": "[1]", "value": 8.96, "unit": "µM"}, {"measurement": "bioavailability", "setting": "[2]", "value": "< 5", "unit": "%"}, {"measurement": "inhibition", "setting": "[3]", "value": "inactive"}, {"measurement": "inhibition", "setting": "[4]", "value": "Active"}, {"measurement": "Activity", "setting": "[5]", "value": "< 15.2", "unit": "%"}, {"measurement": "Activity", "setting": "[6]", "value": "inactive"}]}]}
